Test results published in paper PMC11301096 (iScience, 2024).
No end group written: not given here. *: point of attachment. Biotin = O=C1N[C@H]2[C@H](CS[C@H]2CCCCC(=O)*)N1

Key:
[1] = tested on: Huh7 cells; assay: CCK-8 proliferative activity; assay type: cell-based, human; conditions: read-out: IC50, proliferation; CCK-8, 48 h, mean of n = 3
Procedure, shortened: (§1)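 Cells grown in DMEM with 10% FBS and 1% antibiotics at 37°C, 5% CO2; log-phase cells used. Seeded at 4×10^3/well for 24 h, then exposed to graded doses of test compound (DMSO stock) for 48 h. CCK-8 reagent added for 1–2 h in the dark; absorbance read at 450 nm. Three independent experiments.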

[2] = In vivo xenograft model, toxicity read-outs; design: species or system BALB/c-Nude mice; conditions: BO1 4.57 mg/kg intraperitoneally every other day, two weeks, n = 6
Procedure, shortened: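 Four-week-old male nude mice acclimatised 7 days, then implanted subcutaneously with 2×10^6 Hep 3B cells; randomised into two groups of 6. Once tumours reached 100 mm3, given 200 μL saline or test compound intraperitoneally every other day, with weighing and tumour measurement. Killed after two weeks; serum taken for ALT, AST and creatinine.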

[3] = tested on: Hep 3B cells; assay: CCK-8 proliferative activity; assay type: cell-based, human; conditions: read-out: IC50, proliferation; CCK-8, 48 h, mean of n = 3
Procedure, shortened: as §1

[4] = tested on: L-O2 cells; assay: Hoechst 33258 staining; assay type: cell-based, human; conditions: 20 μM BO1, 48 h
Procedure, shortened: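 Seeded at 4×10^4 cells/well for 24 h, then treated 48 h. Fixed in 4% tissue fixative for 15 min and stained with Hoechst 33258 for 5 min. Washed twice with PBS; nuclei viewed by fluorescence microscopy.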

[5] = tested on: human normal hepatocyte L-O2; assay: CCK-8 proliferative activity; assay type: cell-based; conditions: 10 μM and 20 μM BO1, CCK-8, 48 h
Procedure, shortened: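 Normal hepatocytes seeded at 4×10^3/well and incubated 24 h, then exposed to test compound for 48 h. CCK-8 reagent added for 1–2 h protected from light; absorbance measured at 450 nm. Three independent experiments.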

[6] = tested on: L-O2 cells; assay: Cell cycle analysis by flow cytometry; assay type: cell-based, human; conditions: 20 μM BO1, 48 h
Procedure, shortened: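 Cells (5×10^5 per 100 mm dish) attached for 24 h, then exposed to test compound for 48 h. Cell pellets fixed in 70% ethanol for 4 h and washed twice with PBS. Stained with a DNA-content quantitation kit; cell-cycle distribution read by flow cytometry.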

[7] = target: HSP90A (Homo sapiens, UniProt P07900); assay: Biotinylated pull-down with western blot; assay type: binding; conditions: compared to samples extracted with IgG; cell extracts, 4°C, 12 h
Procedure, shortened: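 Bead-bound biotin-labelled test compound (4°C, 3 h) rotated with cell extracts at 4°C for 12 h. Beads washed in ice-cold NT2 buffer (4°C, 5 min), then four more washes. Bound proteins eluted with protein elution buffer plus DTT at 37°C for 2 h. Eluates analysed by LC-MS and western blot, with an IgG pull-down as negative control.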

GIGSAILSAGKSIIKGLAKGLAEHF-NH2 [BO1, Bombinin-BO1]
IC50 [1]: 24.9 µM
histopathological examination of major organs (heart, liver, spleen, and kidney), H&E [2]: normal findings
serum alanine aminotransferase (ALT) activity [2]: comparable to those of control mice
serum aspartate aminotransferase (AST) activity [2]: comparable to those of control mice
serum creatinine (CREA) activity [2]: comparable to those of control mice
IC50 [3]: 15.2 µM
nuclear fluorescence staining [4]: no significant changes
activity of normal hepatocytes (proliferative activity) [5]: no significant change
cell cycle progression [6]: not significantly affected

bio-BO1: Biotin-labeled BO1 (Biotin-GIGSAILSAGKSIIKGLAKGLAEHF-NH2; SMILES CC[C@H](C)[C@H](NC(=O)CNC(=O)CCCC[C@@H]1SC[C@@H]2NC(=O)N[C@@H]21)C(=O)NCC(=O)N[C@@H](CO)C(=O)N[C@@H](C)C(=O)N[C@H](C(=O)N[C@@H](CC(C)C)C(=O)N[C@@H](CO)C(=O)N[C@@H](C)C(=O)NCC(=O)N[C@@H](CCCCN)C(=O)N[C@@H](CO)C(=O)N[C@H](C(=O)N[C@H](C(=O)N[C@@H](CCCCN)C(=O)NCC(=O)N[C@@H](CC(C)C)C(=O)N[C@@H](C)C(=O)N[C@@H](CCCCN)C(=O)NCC(=O)N[C@@H](CC(C)C)C(=O)N[C@@H](C)C(=O)N[C@@H](CCC(=O)O)C(=O)N[C@@H](Cc1c[nH]cn1)C(=O)N[C@@H](Cc1ccccc1)C(N)=O)[C@@H](C)CC)[C@@H](C)CC)[C@@H](C)CC)
HSP90A in samples pulled by bio-BO1 (western blot) [7]: significantly detected
